From ChEMBL document CHEMBL1152796, “Azole antimicrobial pharmacophore-based tetrazoles: synthesis and biological evaluation as potential antimicrobial and anticonvulsant agents” (Bioorg Med Chem, 2009)
In brackets after ≈: the same amount, converted by molar mass. Activity calls are given as the source filed them. The calls are words filed in the database; no cut-off is given here.

Columns and labels:
[1] = system: Mus musculus; experiment: Anticonvulsant activity in Wister albino mouse assessed as protection against subcutaneous metrazole-induced seizures at 100 mg/kg, ip administered 30 mins before metrazole challenge measured after 30 mins; type: functional; conditions: route intraperitoneal
How it was run: (§1)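 Wistar albino mice, either sex, 25–30 g, 3 months old, in groups of six. Compounds in DMSO were given ip at 30, 100 or 300 mg/kg; vehicle-only controls. After 30 min, metrazole 100 mg/kg in DMSO was injected sc at the posterior midline. Protection meant absence of any clonic spasm lasting ≥5 s; scored as protected/tested.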

[2] = system: Mus musculus; experiment: Anticonvulsant activity in Wister albino mouse assessed as protection against maximal electroshock-induced seizures at 100 mg/kg, ip administered 30 mins before metrazole challenge measured after 30 mins; type: functional; conditions: route intraperitoneal
[3] = system: Mus musculus; experiment: Toxicity in Wister albino mouse assessed as death following tonic extension at 100 mg/kg, ip; type: organism-based; design: dose 100 mg/kg, route intraperitoneal; conditions: in vivo
How it was run: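 Wistar albino mice of either sex (25–30 g, 3 months), six per group. Compound was dissolved in DMSO and given ip 30 min before the maximal electroshock test, with solvent-only controls. Corneas received 0.5% xylocaine; 6 Hz, 0.2-ms pulses were given for 3 s at 6–64 mA. Animals were observed 30 min after dosing, and deaths following tonic extension were recorded.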

[4] = system: Candida albicans; experiment: Antifungal activity against Candida albicans isolate after 72 hrs by twofold serial dilution method; type: functional
[5] = system: Aspergillus fumigatus; experiment: Antifungal activity against Aspergillus fumigatus isolate after 72 hrs by twofold serial dilution method; type: functional
[6] = system: Mus musculus; experiment: Anticonvulsant activity in Wister albino mouse assessed as protection against subcutaneous metrazole-induced seizures at 30 mg/kg, ip administered 30 mins before metrazole challenge measured after 30 mins; type: functional; how it was run: as §1
[7] = system: Mus musculus; experiment: Anticonvulsant activity in Wister albino mouse assessed as protection against subcutaneous metrazole-induced seizures at 300 mg/kg, ip administered 30 mins before metrazole challenge measured after 30 mins; type: functional; how it was run: as §1
[8] = system: Staphylococcus aureus; experiment: Antibacterial activity against Staphylococcus aureus ATCC 6538 after 24 to 48 hrs by twofold serial dilution method; type: functional
How it was run: (§2)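 Broth microdilution in Müller–Hinton broth. DMSO stocks at 800 were diluted twofold from 400 down to 6.25. Wells received 10^6 CFU/mL bacterial suspension and were incubated at 36 °C for 24–48 h, with controls. MIC was read per well. Duplicate assays; run only for compounds giving inhibition zones ≥14 mm.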

[9] = system: Bacillus subtilis; experiment: Antibacterial activity against Bacillus subtilis NRRL B-14819 after 24 to 48 hrs by twofold serial dilution method; type: functional; how it was run: as §2
[10] = system: Micrococcus luteus; experiment: Antibacterial activity against Micrococcus luteus ATCC 21881 after 24 to 48 hrs by twofold serial dilution method; type: functional; how it was run: as §2
[11] = system: Escherichia coli; experiment: Antibacterial activity against Escherichia coli ATCC 25922 after 24 to 48 hrs by twofold serial dilution method; type: functional; how it was run: as §2
[12] = system: Pseudomonas aeruginosa; experiment: Antibacterial activity against Pseudomonas aeruginosa ATCC 27853 after 24 to 48 hrs by twofold serial dilution method; type: functional; how it was run: as §2
[13] = system: Klebsiella pneumoniae; experiment: Antibacterial activity against Klebsiella pneumoniae isolate after 24 to 48 hrs by twofold serial dilution method; type: functional; how it was run: as §2
[14] = system: Candida tropicalis; experiment: Antifungal activity against Candida tropicalis isolate after 72 hrs by twofold serial dilution method; type: functional, organism-based
[15] = system: Pichia kudriavzevii; experiment: Antifungal activity against Candida krusei isolate after 72 hrs by twofold serial dilution method; type: functional, organism-based
[16] = system: Aspergillus niger; experiment: Antifungal activity against Aspergillus niger isolate after 72 hrs by twofold serial dilution method; type: functional, organism-based
[17] = system: Trichophyton rubrum; experiment: Antifungal activity against Trichophyton rubrum isolate after 72 hrs by twofold serial dilution method; type: functional, organism-based
[18] = system: Staphylococcus aureus; experiment: Antibacterial activity against Staphylococcus aureus ATCC 6538 at 1 mg/mL after 24 hrs by agar diffusion method; type: functional; conditions: ATCC 6538, 24 h, read-out: Diameter of inhibition zone
How it was run: (§3)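 Agar disc diffusion: 5 mm sterile paper discs soaked in 1 mg/mL test solution in DMSO were placed on agar seeded with the organism, in triplicate, with a DMSO-only control. Bacterial plates were incubated at 37 °C for 24 h and fungal plates for 7 days. Read-out was the average inhibition-zone diameter in mm. Fungi were clinical isolates.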

[19] = system: Bacillus subtilis; experiment: Antibacterial activity against Bacillus subtilis NRRL B-14819 at 1 mg/mL after 24 hrs by agar diffusion method; type: functional; conditions: read-out: Diameter of inhibition zone; how it was run: as §3
[20] = system: Micrococcus luteus; experiment: Antibacterial activity against Micrococcus luteus ATCC 21881 at 1 mg/mL after 24 hrs by agar diffusion method; type: functional; conditions: ATCC 21881, 24 h, read-out: Diameter of inhibition zone; how it was run: as §3
[21] = system: Escherichia coli; experiment: Antibacterial activity against Escherichia coli ATCC 25922 at 1 mg/mL after 24 hrs by agar diffusion method; type: functional; conditions: ATCC 25922, 24 h, read-out: Diameter of inhibition zone; how it was run: as §3
[22] = system: Pseudomonas aeruginosa; experiment: Antibacterial activity against Pseudomonas aeruginosa ATCC 27853 at 1 mg/mL after 24 hrs by agar diffusion method; type: functional; conditions: ATCC 27853, 24 h, read-out: Diameter of inhibition zone; how it was run: as §3
[23] = system: Klebsiella pneumoniae; experiment: Antibacterial activity against Klebsiella pneumoniae isolate at 1 mg/mL after 24 hrs by agar diffusion method; type: functional; conditions: read-out: Diameter of inhibition zone; how it was run: as §3
[24] = system: Candida albicans; experiment: Antifungal activity against Candida albicans isolate at 1 mg/mL after 7 days by twofold serial dilution method; type: functional; conditions: 168 h, read-out: Diameter of inhibition zone
[25] = system: Aspergillus fumigatus; experiment: Antifungal activity against Aspergillus fumigatus isolate at 1 mg/mL after 7 days by agar diffusion method; type: functional; conditions: 168 h, read-out: Diameter of inhibition zone; how it was run: as §3

SMILES | MIC [4] | MIC [5] | MIC [8] | MIC [9] | MIC [10] | MIC [11] | MIC [12] | MIC [13] | Activity [1] | Activity [2] | Activity [14] | Activity [15] | Activity [16] | Activity [17] | zone of inhibition at 1000 µg/mL [18] | zone of inhibition at 1000 µg/mL [19] | zone of inhibition at 1000 µg/mL [20] | zone of inhibition at 1000 µg/mL [21] | zone of inhibition at 1000 µg/mL [22] | zone of inhibition at 1000 µg/mL [23] | other results
O=C(Cn1nnc(-c2ccccc2)n1)c1ccc(Cl)cc1 | – | – | – | – | – | – | – | – | 0% | 0% | – | – | – | – | – | – | – | – | – | – | Activity [3]: Toxic
Clc1ccccc1C(c1ccccc1)(c1ccccc1)n1ccnc1 [CLOTRIMAZOLE] | 6.25 µg/mL (≈ 18.1 µM) | 12.5 µg/mL (≈ 36.2 µM) | – | – | – | – | – | – | – | – | – | – | – | – | – | – | – | – | – | – | –
OC(Cn1nnnc1Cc1ccccc1)c1ccc(Cl)cc1 (stereo unspecified) | – | – | – | – | – | – | – | – | 100% | 67% | – | – | – | – | – | – | – | – | – | – | Activity [6]: 0%; Activity [7]: 50%
Cc1cc(C)n(C(=O)COC(Cn2nnnc2Cc2ccccc2)c2ccc(Cl)cc2)n1 (stereo unspecified) | 100 µg/mL (≈ 222 µM) | ≥ 200 µg/mL | 25 µg/mL (≈ 55.4 µM) | 50 µg/mL (≈ 111 µM) | 50 µg/mL (≈ 111 µM) | 100 µg/mL (≈ 222 µM) | ≥ 200 µg/mL | ≥ 200 µg/mL | 0% | 0% | inactive | inactive | inactive | inactive | ≥ 14 mm | ≥ 14 mm | ≥ 14 mm | ≥ 14 mm | ≥ 14 mm | ≥ 14 mm | zone of inhibition at 1000 µg/mL [24]: ≥ 14 mm; zone of inhibition at 1000 µg/mL [25]: ≥ 14 mm

The next lines start with results.

MIC [4] | MIC [5] | MIC [8] | MIC [9] | MIC [10] | MIC [11] | MIC [12] | MIC [13] | SMILES | Activity [1] | Activity [2] | Activity [14] | Activity [15] | Activity [16] | Activity [17] | zone of inhibition at 1000 µg/mL [18] | zone of inhibition at 1000 µg/mL [19] | zone of inhibition at 1000 µg/mL [20] | zone of inhibition at 1000 µg/mL [21] | zone of inhibition at 1000 µg/mL [22] | zone of inhibition at 1000 µg/mL [23] | other results
25 µg/mL (≈ 51.2 µM) | ≥ 200 µg/mL | 25 µg/mL (≈ 51.2 µM) | 50 µg/mL (≈ 102 µM) | ≥ 200 µg/mL | 50 µg/mL (≈ 102 µM) | ≥ 200 µg/mL | ≥ 200 µg/mL | Clc1ccc(C(Cn2nnnc2Cc2ccccc2)OCc2nnc(Nc3ccccc3)o2)cc1 (stereo unspecified) | – | – | inactive | inactive | inactive | inactive | ≥ 14 mm | ≥ 14 mm | ≥ 14 mm | ≥ 14 mm | ≥ 14 mm | ≥ 14 mm | zone of inhibition at 1000 µg/mL [24]: ≥ 14 mm; zone of inhibition at 1000 µg/mL [25]: ≥ 14 mm
– | – | 12.5 µg/mL (≈ 25.5 µM) | 50 µg/mL (≈ 102 µM) | 50 µg/mL (≈ 102 µM) | 50 µg/mL (≈ 102 µM) | 100 µg/mL (≈ 204 µM) | 50 µg/mL (≈ 102 µM) | Sc1nnc(COC(Cn2nnc(-c3ccccc3)n2)c2ccc(Cl)cc2)n1-c1ccccc1 (stereo unspecified) | 33% | 33% | inactive | inactive | inactive | inactive | ≥ 14 mm | ≥ 14 mm | ≥ 14 mm | ≥ 14 mm | ≥ 14 mm | ≥ 14 mm | zone of inhibition at 1000 µg/mL [24]: ≥ 14 mm; zone of inhibition at 1000 µg/mL [25]: ≥ 14 mm
